Results as given in publication PMC2386079 (Journal of Antimicrobial Chemotherapy, 2008).
Read-outs that look alike come from different tables or passages of the source.

How the values were obtained:
[1] = cited from earlier work
rat embryo fibroblasts [2] = experiment: total phospholipid and cholesterol content, fibroblasts; assay type: cell-based; conditions: 72 h, telavancin 90 mg/L, vancomycin 50 mg/L, oritavancin 25 mg/L, n = 6–8; for total cholesterol content: control 130 ± 16 nmol/mg of protein; for total phospholipid content: control 295 ± 8 nmol/mg of protein
J774 mouse macrophages = experiment: total phospholipid and cholesterol content, macrophages; assay type: cell-based; conditions: 24 h, telavancin 90 mg/L, vancomycin 50 mg/L, oritavancin 25 mg/L, n = 6–8; for total cholesterol content: control 72 ± 3 nmol/mg of protein; for total phospholipid content: control 204 ± 10 nmol/mg of protein
J774 macrophages [3] = conditions: cited from earlier work; for accumulation level in macrophages: recorded previously in the same conditions (macrophages, 24 h)
rat embryo fibroblasts [4] = experiment: release of lactate dehydrogenase; assay type: cell-based; conditions: 72 h incubation, telavancin 90 mg/L, vancomycin 50 mg/L, oritavancin 25 mg/L (human Cmax), controls 13.4 ± 3.7%, n = 3
Procedure, shortened: (§1)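 LDH release into the culture medium was measured after exposure to the test compound to assess pericellular membrane integrity. J774 macrophages were grown in RPMI 1640 and rat embryo fibroblasts in Dulbecco's modified Eagle's medium, both with 10% fetal calf serum.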

J774 macrophages [5] = experiment: release of lactate dehydrogenase; assay type: cell-based, mouse; conditions: 24 h incubation, telavancin 90 mg/L, vancomycin 50 mg/L, oritavancin 25 mg/L (human Cmax), controls 5.0 ± 0.2%, n = 3
Procedure, shortened: as §1

J774 macrophages [6] = experiment: cellular uptake, accumulation and efflux; assay type: in vitro ADME, mouse
J774 macrophages [7] = experiment: electron microscopy with morphometric analysis of lysosomal changes, macrophages; assay type: cell-based, mouse; conditions: 24 h
rat embryo fibroblasts [8] = experiment: cellular uptake; assay type: in vitro ADME; conditions: stated for both cell types
rat embryo fibroblasts [9] = experiment: electron microscopy with morphometric analysis of lysosomal changes, fibroblasts; assay type: cell-based; conditions: 72 h
J774 macrophages [10] = experiment: subcellular distribution by cell fractionation and isopycnic centrifugation; assay type: in vitro ADME, mouse; conditions: 24 h, 90 mg/L
Procedure, shortened: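 J774 macrophages were exposed 24 h at 37°C to 90 mg/L labelled test compound in 10% serum medium. They were then scraped into 0.25 M sucrose/1 mM EGTA/3 mM imidazole pH 7.4 and homogenised. Low-speed spin gave unbroken cells/nuclei; high-speed spin split granules/membranes from supernatant. The granule fraction was run on an isopycnic sucrose gradient, with densities standardised 1.08–1.21. Radioactivity, protein and marker enzymes were measured, expressed as % recovered per fraction.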

| Compound | human Cmax [1] [mg/L] | total cholesterol content (rat embryo fibroblasts [2]) | total phospholipid content (rat embryo fibroblasts [2]) | total cholesterol content (J774 mouse macrophages) | total phospholipid content (J774 mouse macrophages) | accumulation level in macrophages (J774 macrophages [3]) [fold] | release of lactate dehydrogenase (rat embryo fibroblasts [4]) [%] | release of lactate dehydrogenase (J774 macrophages [5]) [%] | also measured |
| --- | --- | --- | --- | --- | --- | --- | --- | --- | --- |
| CN[C@H](CC(C)C)C(=O)N[C@H]1C(=O)N[C@@H](CC(N)=O)C(=O)N[C@H]2C(=O)N[C@H]3C(=O)N[C@H](C(=O)N[C@H](C(=O)O)c4cc(O)cc(O)c4-c4cc3ccc4O)[C@H](O)c3ccc(c(Cl)c3)Oc3cc2cc(c3O[C@@H]2O[C@H](CO)[C@@H](O)[C@H](O)[C@H]2O[C@H]2C[C@](C)(N)[C@H](O)[C@H](C)O2)Oc2ccc(cc2Cl)[C@H]1O [vancomycin, Vancomycin] | 50 | slight but not significant increase | Neither telavancin nor vancomycin caused detectable increase | slight but not significant increase | Neither telavancin nor vancomycin caused detectable increase | ~8 | 17.1 ± 1.3 | 5.0 ± 1.5 | – |
| Oritavancin | 25 | marked, statistically significant increase | significant increases | marked, statistically significant increase | significant increases | ~370 | 18.2 ± 3.0 | 15.5 ± 1.5 | initial uptake clearance rate (J774 macrophages [3]; J774 macrophages): ~150 µL/mg of protein/h |
| Telavancin | 90 | slight but not significant increase | Neither telavancin nor vancomycin caused detectable increase | slight but not significant increase | Neither telavancin nor vancomycin caused detectable increase | – | 16.9 ± 2.5 | 4.9 ± 1.0 | accumulation level in macrophages (J774 macrophages [6]; 24 h): ~45 fold; apparent rate of efflux relative to influx (fold lower) (J774 macrophages [6]; initial uptake 12 h at 90 mg/L, then drug-free medium for 24 h): ~5.7 fold; uptake rate without serum relative to with serum (fold faster) (J774 macrophages [6]; medium not supplemented with calf serum, 5 h, 10–90 mg/L, data not shown): ~ 1.7 fold; clearance rate (abstract) (J774 macrophages [6]; stated for both cell types): ~10 mL/g of protein/h; half-life ([1]; serum, once-daily administration): 7.5 h; cellular concentration in human alveolar macrophages ([1]; within 8–24 h after systemic administration of therapeutic doses): ~ 50 mg/L; ultrastructural alterations (electron microscopy) (J774 macrophages [7]; J774 macrophages, 90 mg/L): enlargement of lysosomes that were filled with a pleiotropic material; morphometric changes compared with vancomycin (J774 macrophages [7]; macrophages, 25 mg/L telavancin vs 50 mg/L vancomycin): changes similar to those seen with 50 mg/L vancomycin; morphometric alterations compared with oritavancin (J774 macrophages [7]; macrophages, 90 mg/L telavancin vs 20 mg/L oritavancin): considerably milder than in cells incubated with 20 mg/L oritavancin; clearance rate (abstract) (rat embryo fibroblasts [8]): ~10 mL/g of protein/h; ultrastructural alterations (electron microscopy) (rat embryo fibroblasts [9]; 90 mg/L): enlargement of lysosomes that were filled with a pleiotropic material; morphometric alterations compared with oritavancin (rat embryo fibroblasts [9]; 90 mg/L telavancin vs 20 mg/L oritavancin): considerably milder than in cells incubated with 20 mg/L oritavancin; morphometric changes compared with vancomycin (rat embryo fibroblasts [9]; 90 mg/L telavancin vs 50 mg/L vancomycin): changes similar to those seen with 50 mg/L vancomycin; cell-associated drug recovered in supernatant fraction (J774 macrophages [10]; N-acetyl-β-glucosaminidase 6%): 10%; cell-associated drug recovered in unbroken cells/nuclei fraction (J774 macrophages [10]; N-acetyl-β-glucosaminidase 27%): 35%; cell-associated drug recovered in granules/membranes fraction (J774 macrophages [10]; N-acetyl-β-glucosaminidase 67%): 55% |
